The values that follow come from ChEMBL document CHEMBL4196202, “Discovery and Structure-Based Optimization of Benzimidazole-Derived Activators of SOS1-Mediated Nucleotide Exchange on RAS” (J Med Chem, 2018).

pEC50, pKd: −log10 of the molar value. In brackets after ≈: the same amount, converted by molar mass. Activity calls are given as the source filed them. The calls are words filed in the database; no cut-off is given here. A value given as a limit tells only on which side of the number the result lay.

The target in series [1] is Son of sevenless homolog 1 (Homo sapiens, UniProt Q07889). Description: Activation of SOS1 in human NCI-H727 cells expressing KRAS G12V mutant assessed as induction of ERK1/2 T202/Y204 phosphorylation incubated for 30 mins by In-cell Western assay. It is filed as cell-based.
Series [2] can be described thus: Aqueous solubility in pH 6.8 buffer at 1 mg/mL by HPLC/DAD-UV assay. It is filed as physicochemical. The gist of the method: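 Solid compound was dispensed at 1 mg/mL into McIlvaine buffer pH 6.8, with a reference dissolved in acetonitrile/water 1:1 (v/v). Dissolved concentration was quantified by HPLC-DAD-UV. Single experiment.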
The target of series [3] is T1, Son of sevenless homolog 1 (Homo sapiens) (UniProt Q07889).
T1 sequence (whole entry): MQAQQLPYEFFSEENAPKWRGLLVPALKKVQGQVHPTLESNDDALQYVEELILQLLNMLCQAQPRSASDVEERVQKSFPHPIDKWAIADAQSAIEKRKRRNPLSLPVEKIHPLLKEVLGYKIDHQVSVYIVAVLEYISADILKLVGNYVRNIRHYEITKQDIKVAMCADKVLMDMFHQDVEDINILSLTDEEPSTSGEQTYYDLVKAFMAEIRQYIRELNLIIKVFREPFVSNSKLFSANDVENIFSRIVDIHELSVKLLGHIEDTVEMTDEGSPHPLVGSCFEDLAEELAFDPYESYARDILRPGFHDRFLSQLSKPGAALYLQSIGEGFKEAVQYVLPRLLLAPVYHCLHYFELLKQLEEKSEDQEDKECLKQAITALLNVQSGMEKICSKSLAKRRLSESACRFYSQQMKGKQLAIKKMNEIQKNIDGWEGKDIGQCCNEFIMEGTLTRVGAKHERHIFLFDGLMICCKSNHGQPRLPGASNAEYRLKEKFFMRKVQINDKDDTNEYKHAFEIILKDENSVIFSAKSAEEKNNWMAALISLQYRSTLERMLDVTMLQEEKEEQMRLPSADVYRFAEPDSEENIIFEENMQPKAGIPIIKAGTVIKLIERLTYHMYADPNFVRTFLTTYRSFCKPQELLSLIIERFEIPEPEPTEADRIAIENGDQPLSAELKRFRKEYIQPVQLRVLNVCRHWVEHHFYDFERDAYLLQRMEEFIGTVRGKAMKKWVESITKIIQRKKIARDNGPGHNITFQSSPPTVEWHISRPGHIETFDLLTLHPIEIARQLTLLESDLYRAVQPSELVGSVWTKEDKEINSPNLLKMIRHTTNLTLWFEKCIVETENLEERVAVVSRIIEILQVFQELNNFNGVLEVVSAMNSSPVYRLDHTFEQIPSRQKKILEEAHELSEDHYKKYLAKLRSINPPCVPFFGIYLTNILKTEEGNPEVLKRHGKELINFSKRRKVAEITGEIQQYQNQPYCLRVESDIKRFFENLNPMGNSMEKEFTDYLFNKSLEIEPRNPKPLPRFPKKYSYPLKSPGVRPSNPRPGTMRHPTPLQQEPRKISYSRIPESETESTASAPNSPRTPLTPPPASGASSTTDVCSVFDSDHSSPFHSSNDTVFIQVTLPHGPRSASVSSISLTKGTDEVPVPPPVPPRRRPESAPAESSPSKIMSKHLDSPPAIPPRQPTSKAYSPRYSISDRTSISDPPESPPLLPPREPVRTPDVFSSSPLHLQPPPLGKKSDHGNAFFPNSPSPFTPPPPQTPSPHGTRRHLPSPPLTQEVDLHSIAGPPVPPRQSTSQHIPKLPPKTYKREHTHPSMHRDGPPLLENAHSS
As to the kind of experiment: Activation of SOS1 in human NCI-H727 cells expressing KRAS G12V mutant assessed as induction of ERK1/2 T202/Y204 phosphorylation at 1.5 to 100 uM (lower range) incubated for 30 mins by In-cell Western assay. It counts as cell-based.

For series [4], the target named is T1, Son of sevenless homolog 1 (Homo sapiens). Description: Biphasic activity at of SOS1 in human HeLa cells expressing wild type KRAS assessed as induction of ERK1/2 T202/Y204 phosphorylation at 1.5 to 100 uM (lower range) incubated for 30 mins by In-cell Western assay. It counts as cell-based.
Series [5] addresses T2, Son of sevenless homolog 1 (Homo sapiens, UniProt Q07889).
T2 sequence (Q07889 whole entry): T1 sequence (whole entry)
As to the kind of experiment: Activation of SOS1 in human HeLa cells expressing wild type KRAS assessed as induction of ERK1/2 T202/Y204 phosphorylation incubated for 30 mins by In-cell Western assay. It counts as cell-based.

Series [6] addresses T1, Son of sevenless homolog 1 (Homo sapiens). As to the kind of experiment: Activation of SOS1 in human HeLa cells expressing wild type KRAS assessed as increase in RAS-GTP levels at 0.3 to 30 uM incubated for 10 mins by active RAS pull-down assay. It counts as cell-based. The method, boiled down: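 HeLa cells seeded to reach 70% confluency after 24 h, then treated. RAS-GTP was captured by a RAF1-RBD active RAS pull-down kit, resolved by SDS-PAGE, blotted to PVDF and probed with pan-RAS antibody. Total RAS and α-tubulin inputs served as loading controls. Detection was by fluorescent secondary antibody on an Odyssey imager.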

The target of series [7] is T2, Son of sevenless homolog 1. As to the kind of experiment: Binding affinity to human recombinant N-terminal His6-tagged SOS1 (564 to 1049 residues) expressed in BL21-RIL Escherichia coli by fluorescent probe S3 based fluorescence polarization anisotrophy saturation binding assay. The method, boiled down:
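SOS1cat (aa 564–1049) was titrated in a 16-point, 3-fold series from 10 μM top against 50 nM fluorescein probe S3. Buffer was 20 mM Tris-HCl pH 7.5, 50 mM NaCl, 1 mM magnesium chloride. Fluorescence anisotropy was read and Kd reported as mean ± SD of at least three independent experiments.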
A general note: In fluorescence polarisation assays a small probe gives low polarisation when free and higher when bound to something large.

Series [8] concerns the target T1, Son of sevenless homolog 1 (Homo sapiens). Description: Activation of SOS1 in human NCI-H727 cells expressing KRAS G12V mutant assessed as induction of ERK1/2 T202/Y204 phosphorylation at 1.5 to 100 uM (higher range) incubated for 30 mins by In-cell Western assay. It is filed as cell-based.
For series [9] the target is unchanged. As to the kind of experiment: Biphasic activity at of SOS1 in human HeLa cells expressing wild type KRAS assessed as reduction in ERK1/2 T202/Y204 phosphorylation at 1.5 to 100 uM (higher range) incubated for 30 mins by In-cell Western assay. It is filed as cell-based.
Series [10] has the same target. As to the kind of experiment: Activation of SOS1 in human HeLa cells expressing wild type KRAS assessed as increase in RAS-GTP levels at 10 to 30 uM incubated for 10 mins by active RAS pull-down assay. It is filed as cell-based. The gist of the method:
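HeLa cells, STR-authenticated and mycoplasma-negative, were passaged at least twice after thaw (25 passages maximum). They were seeded to reach 70% confluency after 24 h, then treated. Active RAS-GTP was captured by RAF1-RBD pull-down and detected by SDS-PAGE and western blot with a pan-RAS antibody and a fluorescent secondary, read on an Odyssey imager. Total RAS and α-tubulin in the input served as loading controls.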

Series [11] shares this target. Description: Activation of SOS1 in human HeLa cells expressing wild type KRAS assessed as induction of ERK1/2 T202/Y204 phosphorylation at 1.5 to 100 uM incubated for 30 mins by In-cell Western assay.
The target in series [12] is T2, Son of sevenless homolog 1. As to the kind of experiment: Binding affinity to human recombinant N-terminal His6-tagged SOS1 (564 to 1049 residues) expressed in BL21-RIL Escherichia coli by fluorescent probe S2 based fluorescence polarization anisotrophy saturation binding assay.
For series [13], the target named is T1, Son of sevenless homolog 1 (Homo sapiens). Description: Activation of SOS1 in human HeLa cells expressing wild type KRAS assessed as increase in RAS-GTP levels at 0.3 uM incubated for 10 mins by active RAS pull-down assay. It is filed as cell-based.

As usually defined, the pEC50 is −log10 of the EC50, conventionally taken in molar units. For orientation: solubility means the dissolved amount per volume that the medium holds. Broadly, the pKd is −log10 of the Kd, conventionally taken in molar units. Take `Cc1cc(Cn2c(N3CC4(CNC4)C3)nc3c(-c4cncnc4C)cc(Cl)cc32)cc(C)c1F`: the pEC50 in series [1] is 4.80; in [5], 4.94. Moreover, the solubility in series [2] is 3 µg/mL (≈ 6.29 µM). In addition, the result in [3], in series [4], in series [6], in series [8] and in series [9] was Active. The pKd in series [7] was 7.80.

In the case of `Cc1cc(Cn2c(N3CCNCC3)nc3c(N4CCN(C)CC4)cc(Cl)cc32)cc(C)c1F`, the outcome in [10], in [11], in [4], in series [8] and in [9] was Active.

Regarding `Cc1cc(Cn2c(N3CCNCC3)nc3c(-c4cncnc4C)cc(Cl)cc32)cc(C)c1F`, the results for the negative-log EC50 (pEC50) in [1] and in series [5] were 4.84 and 4.99, respectively. Besides, the result in series [3], in [4], in series [6], in [8] and in series [9] was Active. The pKd in [12] is 6.96.

In the case of `Cc1cc(Cn2c(N3CC4(CNC4)C3)nc3c(N4CCN(C)CC4)cc(Cl)cc32)cc(C)c1F`, the outcome in [10], in series [11], in [3], in series [4], in [13] and in series [8] was Active. The outcome in [9] was Active. In addition, the pEC50 was 5.00 in [1] and 5.23 in series [5]. In addition, in series [2], the solubility is over 110 µg/mL. Besides, the negative logarithm of the Kd (pKd) in [7] was 7.36.

As to `Cc1ncncc1-c1cc(Cl)cc2c1nc(N1CC3(CNC3)C1)n2Cc1ccc(F)cc1`, the figures for the pEC50 in [1] and in series [5] were 4.37 and 4.48, respectively. In addition, the result in series [3], in [4] and in series [6] was Active. In addition, the pKd in series [12] is 6.74. Also, the outcome in series [8] and in [9] was inactive.
